Screening data as filed in PubChem BioAssay.
H69AR inhibit: blocks growth of human H69AR lung tumor cells. AID 598. 85,000 compounds, 6% hits. H69AR lung tumor viability, ATP luminescence, 72 h; active compounds read low. viability, % at 10 µM;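 active means viability at or below 40%; inactive means viability above 40%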;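 further: multidrug resistant small cell line overexpressing MRP-1 efflux transporter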
Jurkat viability: cytotoxic compounds reducing Jurkat cell viability; Jurkat E6.1 viability, ATP luminescence, 48 h; inhibition, % at 4 µM; 56,000 compounds, 1.2% hits; AID 463;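 active means inhibition above the mean inhibition of all tested compounds plus 3 SD, cut at about 28% in these data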
Lung fibro prol: blocks proliferation of human lung fibroblasts | LL 47 human lung fibroblast viability, ATP luminescence; active compounds read low | viability, % at 10 µM | 85,000 compounds, 1.1% hits | AID 719;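 active means viability at or below 50% in the single dose screen; inactive means viability above 50%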;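 further: compound exposure lasted 72 h before the ATP readout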
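Test system: LL 47 human lung fibroblasts / Quantity: 1,150 cells in each well / Medium: IMEM growth medium with 15% fetal bovine serum / Incubation: 72 h compound exposure at 37 °C after overnight plating / Detection: CellTiter-Glo luminescence measuring cellular ATP / Read-out: % viability versus median cells-only luminescence / Benchmarks: cell-only wells, no compound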
HUVEC inhibit: human endothelial cell proliferation inhibition | HUVEC proliferation, CellTiter-Glo luminescence, 72 h; active compounds read low | viability, % at 10 µM (by protocol) | 86,000 compounds, 1.1% hits;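 active means viability at or below 30%; inactive means viability above 30%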
F-actin modifier: modifiers of cytoskeleton assembly; HUVEC TNFa F-actin phalloidin imaging, high content; inhibition, % at 2 µM; 91,000 compounds, 0.18% hits; AID 836;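 active means inhibition above the batch mean plus 3 SD and confirmed as a hit by visual image inspection, cut at about 30% in these data, passing the limit was not always enough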
PTK2B oligo ant: antagonists of human Pyk2 oligomerization; z-score (the deposit names both 25 µM and 10 µM); Q293 cells, Pyk2 FERM NanoBiT luminescence; active compounds read low; 99,000 compounds, 0.83% hits; Q14289;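 active means Z-score of -3 or lower, scaled per plate to the spread of control and sample wells; inactive means z-score above -3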;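 further: negative z-score means lost luminescence so less FERM oligomerization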
Target sequence (Q14289 whole entry, looked up): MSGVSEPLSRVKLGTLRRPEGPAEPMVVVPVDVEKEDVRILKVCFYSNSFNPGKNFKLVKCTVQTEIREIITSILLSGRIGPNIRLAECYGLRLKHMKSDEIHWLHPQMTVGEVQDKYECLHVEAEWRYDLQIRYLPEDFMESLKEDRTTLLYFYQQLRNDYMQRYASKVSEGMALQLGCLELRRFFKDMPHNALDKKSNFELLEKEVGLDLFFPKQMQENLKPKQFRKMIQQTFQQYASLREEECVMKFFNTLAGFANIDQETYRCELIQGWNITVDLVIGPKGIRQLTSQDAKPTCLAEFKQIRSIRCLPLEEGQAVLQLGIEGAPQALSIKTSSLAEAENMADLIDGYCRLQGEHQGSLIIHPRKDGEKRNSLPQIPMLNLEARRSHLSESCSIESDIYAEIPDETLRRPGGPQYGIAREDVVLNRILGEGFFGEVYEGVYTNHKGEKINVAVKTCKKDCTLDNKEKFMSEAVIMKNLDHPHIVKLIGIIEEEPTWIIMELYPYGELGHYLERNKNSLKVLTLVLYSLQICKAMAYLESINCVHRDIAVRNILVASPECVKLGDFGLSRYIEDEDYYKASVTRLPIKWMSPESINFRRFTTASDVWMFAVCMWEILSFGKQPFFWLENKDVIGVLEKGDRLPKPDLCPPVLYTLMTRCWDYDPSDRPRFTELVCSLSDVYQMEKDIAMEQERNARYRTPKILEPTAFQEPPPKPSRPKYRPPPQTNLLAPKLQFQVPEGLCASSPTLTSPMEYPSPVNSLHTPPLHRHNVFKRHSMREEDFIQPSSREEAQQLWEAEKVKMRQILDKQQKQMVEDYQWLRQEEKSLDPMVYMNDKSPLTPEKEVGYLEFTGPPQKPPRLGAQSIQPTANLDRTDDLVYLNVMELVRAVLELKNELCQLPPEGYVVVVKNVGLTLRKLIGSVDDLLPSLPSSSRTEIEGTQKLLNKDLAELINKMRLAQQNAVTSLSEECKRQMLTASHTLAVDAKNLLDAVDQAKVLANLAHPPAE
Each line names hits and unclear results; the compound was inactive in the other large screens. Compounds with a hit are over-represented: about 6% of the library has one in this group of screens.

CN(C)c1nc(-c2ccccc2)nc(-c2ccc(Cl)cc2)c1C#N	H69AR inhibit 32 (no result: Jurkat viability)
CCOC(=O)C1CCCN(C(=O)CNC(=O)Cn2ccc3ccccc3c2=O)C1 (centres undefined)	none (no result: Jurkat viability, F-actin modifier)
c1ccc(CN2CCN(c3nc4ccccc4c4ccccc34)CC2)cc1	none (no result: Jurkat viability)
CCCOc1ccc(C(=O)C(CN2CCOCC2)c2ccccc2)cc1 (centres undefined)	H69AR inhibit 1.6, Lung fibro prol 46, HUVEC inhibit 3.0 (no result: Jurkat viability)
CCOc1cccc(C(=O)Nc2ccc(N(CC)CC)cc2)c1	H69AR inhibit 20 (no result: F-actin modifier)
CS(=O)(=O)Nc1ccc(C(=O)NC2CCCC2)cc1	none
Oc1ccc(N2CCN(C(=S)NCCc3ccccc3)CC2)cc1	none (no result: H69AR inhibit, Jurkat viability, Lung fibro prol, HUVEC inhibit)
Cc1ccc(S(=O)(=O)/N=C(\CCl)N2CCOCC2)cc1	H69AR inhibit 1.2 (no result: Jurkat viability, F-actin modifier, PTK2B oligo ant)
CC12CCC(C(=O)N(NC(=O)c3cc(Cl)ccc3O)C1=O)C2(C)C (centres undefined)	none (no result: H69AR inhibit, Jurkat viability, Lung fibro prol, HUVEC inhibit)
CC(=O)NCC(=O)OCC(=O)Nc1ccc(C(C)=O)cc1	none (no result: F-actin modifier)
CCCCNC(=O)c1sc2nc(C)cc(COC)c2c1-n1cccc1	H69AR inhibit 35
O=C(c1cc(-c2ccccc2)nc2ccccc12)N1CCN(c2ccccn2)CC1	none
Nc1ccc(-c2nc3ccc(-c4nc5ccccc5o4)cc3[nH]2)cc1	none (no result: H69AR inhibit, Lung fibro prol, HUVEC inhibit)
CC(=O)OCC(=O)Nc1ccc(C(C)=O)cc1	H69AR inhibit 39 (no result: Jurkat viability)
CNCCCOc1ccc(C(C)(C)c2ccccc2)cc1	H69AR inhibit 9.9 (no result: Jurkat viability, PTK2B oligo ant)
COc1ccc(Nc2ncnc3c2cnn3-c2ccccc2)cc1OC	H69AR inhibit 37 (no result: PTK2B oligo ant)
CCCn1nnnc1NC(=O)CSc1ccc(Cl)cc1	none
COc1cccc(-n2c(=O)[nH]cc(C(=O)Nc3ccc(NC(C)=O)cc3)c2=O)c1	none (no result: PTK2B oligo ant)
COc1ccc(S(=O)(=O)N(n2c(C)nnc2-n2nc(C)cc2C)S(=O)(=O)c2ccc(OC)cc2)cc1	none (no result: Jurkat viability)
CCOc1ccccc1C(=O)Nc1ccc(-c2nnc(-c3ccc(C)cc3)o2)cc1	none (no result: PTK2B oligo ant)
Cc1cc(C)c(C)c(C(=O)CSc2nnc(-c3ccc4[nH]c(C)c(C)c4c3)o2)c1C	H69AR inhibit 8.7, Lung fibro prol 44 (no result: Jurkat viability)
CCC1(CC)C(=O)NC(=O)NC1=NCCc1c[nH]c2ccccc12	none
Cc1cccc(NC(=O)C2NC(=O)CC2c2ccccc2)c1C (centres undefined)	none (no result: Jurkat viability, PTK2B oligo ant)
C=C1[C@@H](C)C2[C@H](Cc3ccccc3)NC(=O)[C@]23OC(=O)CC[C@H](O)CCC[C@H](C)C/C=C/[C@H]3[C@@H]1O (some centres undefined)	H69AR inhibit 38, Lung fibro prol 25, HUVEC inhibit 15 (no result: Jurkat viability, F-actin modifier, PTK2B oligo ant)
Cc1ccc2nc3c(c(N)c2c1)CCN3c1ccccc1	none
CC(=O)OC1c2ccccc2C(=O)N1Cc1ccccc1 (centres undefined)	none (no result: Jurkat viability, PTK2B oligo ant)
C=C(C)COc1ccc(-c2[nH]ncc2-c2ccccc2)c(O)c1	H69AR inhibit 39 (no result: Jurkat viability)
COc1ccccc1CN(Cc1nc2ccccc2c(=O)[nH]1)C(=O)Nc1ccccc1C	none (no result: Jurkat viability)
COC(=O)C1=C(C)N(c2ccc(Cl)c(Cl)c2)C(=O)C1	Jurkat viability 63.7
CCOC(=O)n1c(=O)oc2ccc(Cl)cc21	H69AR inhibit 38 (no result: Jurkat viability)
CCC1(C)OCC(Cn2c3ccccc3c3ccccc32)O1 (centres undefined)	H69AR inhibit 25 (no result: Jurkat viability, PTK2B oligo ant)
Cc1ccc(C)c(-c2nc3ccc(N)cc3[nH]2)c1	none
Cc1ccc(C(C#N)c2ccc(C(=O)c3ccc(F)cc3)cc2)cc1 (centres undefined)	HUVEC inhibit 17 (no result: Jurkat viability)
COc1ccc(C(=O)C(CN2CCOCC2)c2ccccc2)cc1F (centres undefined)	H69AR inhibit 1.9, Jurkat viability 96, Lung fibro prol 15
CC(Cc1cccs1)NC(=O)Nc1ccc(Cl)c(Cl)c1 (centres undefined)	H69AR inhibit 26 (no result: Jurkat viability, F-actin modifier)
O=C(Nc1nnc(-c2ccccc2Cl)o1)c1nc2ccccc2s1	H69AR inhibit 28 (no result: Jurkat viability, PTK2B oligo ant)
COc1ccc(C(=O)c2c(C(F)(F)F)oc3c2C(=O)c2ccccc2C3=O)cc1	Lung fibro prol 2.3, HUVEC inhibit 3.2 (no result: Jurkat viability)
